In brackets after ≈: the same amount, converted by molar mass. Like-named read-outs stand apart in the source and are kept apart here. Marks after values point to notes of the source that are not given here.
What was measured:
[1] = target: LecB (Pseudomonas aeruginosa, UniProt Q9HYN5); test: Isothermal titration calorimetry; assay type: binding
[2] = target: T1, LecA (Pseudomonas aeruginosa, UniProt Q05097); test: Isothermal titration calorimetry; assay type: binding
T1 sequence (Q05097 1-122): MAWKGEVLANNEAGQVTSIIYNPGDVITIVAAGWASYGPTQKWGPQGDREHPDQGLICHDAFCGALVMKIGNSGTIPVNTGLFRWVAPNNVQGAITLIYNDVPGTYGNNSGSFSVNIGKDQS

[3] = system: Pseudomonas aeruginosa strain PAO1 biofilms; test: Biofilm inhibition; assay type: cell-based; details: 24 h growth, WST-8; compound alone
Method in brief: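 PAO1 grown overnight in LB at 37 °C with 180 rpm shaking, washed in 0.25% (w/v) nutrient broth and normalised to OD600 1. Inoculated into 0.25% nutrient broth no. 2 containing sterile-filtered test compound at varied concentrations. Incubated 24–25 h at 37 °C, static, humid. Wells washed twice with water, stained 2.5–3 h at 37 °C with 0.5 mM WST-8 plus 20 μM phenazine ethosulfate in 0.25% broth. Supernatant A450 read.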

[4] = system: Pseudomonas aeruginosa PAO1; details: cited from earlier work
[5] = system: Pseudomonas aeruginosa strain PAO1 biofilms; test: Dispersal of already established biofilms; assay type: cell-based; details: 24 h
Method in brief: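 PAO1 inoculum (LB overnight, washed, OD600 1) grown as biofilm 24 h at 37 °C, static, without compound, in 0.25% nutrient broth. Wells washed twice, then 0.25% broth with sterile-filtered test compound added (50 μM or stated concentration). After a further 24 h at 37 °C static, wells washed twice and stained 2.5–3 h with 0.5 mM WST-8/20 μM phenazine ethosulfate. A450 read; value is concentration giving complete dispersal.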

[6] = system: Pseudomonas aeruginosa strain PAO1; test: Bacterial cell viability in the supernatant of the biofilm inhibition assay; assay type: cell-based; details: CFU counts in the biofilm supernatant and growth test in full medium
[7] = system: Pseudomonas aeruginosa PAO1; test: Broth microdilution method; assay type: cell-based; details: standard 2-fold dilution assay, full LB medium
Method in brief: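 Broth microdilution: 64 μM compound stocks in LB, sterile-filtered, diluted serially 1/2 in LB. PAO1 grown overnight in LB (37 °C, 180 rpm), diluted to OD600 0.022; 4 μL added to 150 μL sample (~5 × 10^5 CFU). Sterility, growth and polymyxin B (from 64 μg mL−1) controls. Incubated ~18 h at 37 °C, static. MTT (1 mg mL−1) added, 10 min RT. MIC = lowest concentration without visible growth by eye.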

[8] = ITC, 20 mM Tris, 100 mM NaCl, 100 μM CaCl2, pH 7.5, 25 °C
[9] = ITC, 20 mM Tris, 100 mM NaCl, 100 μM CaCl2, pH 7.5, 25 °C, average of two runs

Chain of LecB (Q9HYN5 2-115 limits assumed): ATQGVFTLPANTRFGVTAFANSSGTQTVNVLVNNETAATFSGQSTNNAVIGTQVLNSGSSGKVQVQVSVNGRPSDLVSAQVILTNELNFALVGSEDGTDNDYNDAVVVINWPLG

Question: Which Kd [1, 8] does the source give for `CC(=O)N[C@H]1C(O)O[C@H](CO)[C@@H](O[C@@H]2O[C@@H](C)[C@@H](O)[C@@H](O)[C@@H]2O)[C@@H]1O[C@@H]1O[C@H](CO)[C@H](O)[C@H](O)[C@H]1O` (stereo partly shown) [Le^a, Lewis^a trisaccharide] here?
Answer: 213 ± 2 nM

Question: And the ΔG [1, 8]?
Answer: –9.10 ± 0.02 kcal mol^–1

Question: And the ΔH [1, 8]?
Answer: –8.35 ± 0.02 kcal mol^–1

Question: And the “–TΔS” value [1, 8]?
Answer: –0.74 ± 0.002 kcal mol^–1

Question: What about the “n (stoichiometry of the binding)” value [1, 9] of the same compound?
Answer: 1.08 ± 0.01

Question: And the “r.p./nsugar (relative potency per fucoside)” value ([1]; KD(FucOCH3)/KD(ligand)/nFuc)?
Answer: 2

Question: Which ΔH [2, 8] does the source give for `O=[N+]([O-])c1ccc(O[C@@H]2O[C@H](CO)[C@H](O)[C@H](O)[C@H]2O)cc1` [NPG, 4-nitrophenyl-β-D-galactopyranoside] here?
Answer: –10.6 ± 0.45 kcal mol^–1

Question: What about the “–TΔS” value [2, 8] of the same compound?
Answer: 4.0 kcal mol^–1

Question: And the “n (stoichiometry of the binding)” value [2, 9]?
Answer: 0.91 ± 0.03

Question: And the “r.p./nGal (relative potency per galactoside)” value ([2]; KD(GalAG0 or GalBG0)/KD(ligand)/nGal)?
Answer: 0.2

Question: What does the source list for `NC[C@H]1O[C@H](O[C@H]2[C@H](O)[C@@H](O[C@H]3O[C@H](CO)[C@@H](O)[C@H](N)[C@H]3O)[C@H](N)C[C@@H]2N)[C@H](N)C[C@@H]1O` [Tobramycin]?
Answer: MBIC (minimal biofilm inhibitory concentration) [3]: 0.5 µM; MIC (minimal inhibitory concentration) [4]: 1 μg mL^–1 ^g; Dispersal of already established biofilms ([5]; compound at 4 μM): 100% dispersal @ 4 μM; MBC (minimal bactericidal concentration under biofilm forming conditions) [6]: 0.5 µM (≈ 0.234 µg/mL); MBC (minimal bactericidal concentration under biofilm forming conditions) ([6]; listed as tobramycin): bactericidal antibiofilm effect

Question: Which results are given for (Ac-KKL)4(KFCxKI)2KHI [AcG2xK]?
Answer: Dispersal of already established biofilms ([5]; compound at 50 μM): 100% dispersal; MIC (minimal inhibitory concentration) [7]: >64 µM

Question: What does the source list for Polymyxin B?
Answer: MIC (minimal inhibitory concentration) ([4]; full medium): 2 μg mL^–1 ^f; Dispersal of already established biofilms ([5]; compound at 10 μM): ∼70% dispersal @ 10 μM
